Measurements from ChEMBL document CHEMBL1155161, “Effects of the translocation status of human immunodeficiency virus type 1 reverse transcriptase on the efficiency of excision of tenofovir” (Antimicrob Agents Chemother, 2007).

Columns and labels:
[1] = target: T1, Human immunodeficiency virus type 1 reverse transcriptase (Human immunodeficiency virus 1, UniProt Q72547); assay: Inhibition of HIV1 reverse transcriptase by steady state nucleotide incorporation assay
Method in brief: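 Steady-state assay with activated calf thymus DNA as template in excess; rates from linear regression of [3H]dNTP incorporation over time; Km and Ki fitted to competitive inhibition equation (constant Vmax) over increasing NRTI concentrations; two-tailed t tests.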

[2] = target: Human immunodeficiency virus type 1 reverse transcriptase (Human immunodeficiency virus 1) (UniProt Q72547); assay: Ratio of Ki to Km for HIV1 reverse transcriptase by steady state nucleotide incorporation assay
Method in brief: (§1)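 Steady-state kinetics for WT or 4Y p66/p51 RT on activated calf thymus DNA, with template in excess. Rates come from linear regression of [3H]dNTP incorporation over a time course, with increasing NRTI. Km and Ki are fitted with a competitive inhibition equation (Marquardt-Levenberg); two-tailed t-tests.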

[3] = target: Human immunodeficiency virus type 1 reverse transcriptase (Human immunodeficiency virus 1, UniProt Q72547, D67N/L210W/M41L/T215Y); assay: Inhibition of HIV1 reverse transcriptase M41L/D67N/L210W/T215Y mutant by steady state nucleotide incorporation assay; method in brief: as §1
[4] = test system: Human immunodeficiency virus 1; assay: Ratio of Ki for HIV1 reverse transcriptase M41L/D67N/L210W/T215Y mutant to Ki for wild-type reverse transcriptase; method in brief: as §1
[5] = test system: Human immunodeficiency virus type 1 reverse transcriptase (Human immunodeficiency virus 1), Q72547 [M41L,D67N,L210W,T215Y]; assay: Ratio of Ki to Km for HIV1 reverse transcriptase M41L/D67N/L210W/T215Y mutant by steady state nucleotide incorporation assay; method in brief: as §1
[6] = test system: Human immunodeficiency virus 1; assay: Ratio of Ki/Km for HIV1 reverse transcriptase M41L/D67N/L210W/T215Y mutant to Ki/Km for wild-type reverse transcriptase; method in brief: as §1
[7] = target: Human immunodeficiency virus type 1 reverse transcriptase (Human immunodeficiency virus 1) (UniProt Q72547); assay: Inhibition of HIV1 reverse transcriptase assessed as dCTP level required to form 80% of binary enzyme complex formation with drug-terminated primer in posttranslocation state by site-specific foot printing assay
Method in brief: (§2)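 Site-specific footprinting uses a radiolabelled template with WT or 4Y p66/p51 RT in pH 7 cacodylate buffer with 6 mM MgCl2. The primer is chain-terminated with 10 μM analogue (20 min, 37°C), then the next nucleotide dCTP is added at varying levels for 10 min at 37°C. Complexes are treated with KOONO and resolved on urea gels. The value is the dCTP level giving 50% or 80% posttranslocated complex; ≥3 experiments.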

[8] = target: T1, Human immunodeficiency virus type 1 reverse transcriptase; assay: Binding affinity to ternary complex of HIV1 reverse transcriptase with primer/template in presence of dCTP substrate
[9] = test system: Human immunodeficiency virus type 1 reverse transcriptase (Human immunodeficiency virus 1), Q72547 [M41L,D67N,L210W,T215Y]; assay: Inhibition of HIV1 reverse transcriptase M41L/D67N/L210W/T215Y mutant assessed as dCTP level required to form 80% of binary enzyme complex formation with drug-terminated primer in posttranslocation state by site-specific foot printing assay; method in brief: as §2
[10] = target: Human immunodeficiency virus type 1 reverse transcriptase (Human immunodeficiency virus 1) (UniProt Q72547); assay: Inhibition of HIV1 reverse transcriptase assessed as dCTP level required to form 50% of binary enzyme complex formation with drug-terminated primer in posttranslocation state by site-specific foot printing assay; method in brief: as §2
[11] = target: Human immunodeficiency virus type 1 reverse transcriptase (Human immunodeficiency virus 1) (UniProt Q72547); assay: Ratio of Kcat to Km for HIV1 reverse transcriptase assessed as nucleotide excision activity in presence of 0.5 uM dCTP
Method in brief: (§3)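 Purified heterodimeric p66/p51 HIV-1 RT (WT or M41L/D67N/L210W/T215Y). ATP plus a dNTP mix containing the next nucleotide dCTP (0.5 or 10 μM) is then added at 37°C. Excised/rescued product is followed over time on denaturing urea gels. ATP Km and Vmax give kcat/Km; means of ≥3 experiments. Ratios are 4Y/WT or 0.5/10 μM dCTP.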

[12] = target: Human immunodeficiency virus type 1 reverse transcriptase (Human immunodeficiency virus 1) (UniProt Q72547); assay: Ratio of Kcat to Km for HIV1 reverse transcriptase assessed as nucleotide excision activity in presence of 10 uM dCTP; method in brief: as §3
[13] = test system: Human immunodeficiency virus type 1 reverse transcriptase (Human immunodeficiency virus 1), Q72547 [M41L,D67N,L210W,T215Y]; assay: Ratio of Kcat to Km for HIV1 reverse transcriptase M41L/D67N/L210W/T215Y mutant assessed as nucleotide excision activity in presence of 0.5 uM dCTP; method in brief: as §3
[14] = test system: Human immunodeficiency virus type 1 reverse transcriptase (Human immunodeficiency virus 1), Q72547 [M41L,D67N,L210W,T215Y]; assay: Ratio of Kcat to Km for HIV1 reverse transcriptase M41L/D67N/L210W/T215Y mutant assessed as nucleotide excision activity in presence of 10 uM dCTP; method in brief: as §3
[15] = test system: Human immunodeficiency virus 1; assay: Ratio of Kcat/Km for HIV1 reverse transcriptase M41L/D67N/L210W/T215Y mutant to Kcat/Km for wild-type reverse transcriptase assessed as nucleotide excision activity in presence of 0.5 uM dCTP; method in brief: as §3
[16] = test system: Human immunodeficiency virus 1; assay: Ratio of Kcat/Km for HIV1 reverse transcriptase M41L/D67N/L210W/T215Y mutant to Kcat/Km for wild-type reverse transcriptase assessed as nucleotide excision activity in presence of 10 uM dCTP; method in brief: as §3
[17] = target: Human immunodeficiency virus type 1 reverse transcriptase (Human immunodeficiency virus 1) (UniProt Q72547); assay: Ratio of Kcat/Km for HIV1 reverse transcriptase in presence of 0.5 uM dCTP to Kcat/Km for reverse transcriptase in presence of 10 uM dCTP by nucleotide excision activity assay; method in brief: as §3
[18] = test system: Human immunodeficiency virus type 1 reverse transcriptase (Human immunodeficiency virus 1), Q72547 [M41L,D67N,L210W,T215Y]; assay: Ratio of Kcat/Km for HIV1 reverse transcriptase M41L/D67N/L210W/T215Y mutant in presence of 0.5 uM dCTP to Kcat/Km for reverse transcriptase M41L/D67N/L210W/T215Y mutant in presence of 10 uM dCTP by nucleotide excision activity assay; method in brief: as §3
[19] = test system: Human immunodeficiency virus type 1 reverse transcriptase (Human immunodeficiency virus 1), Q72547 [M41L,D67N,L210W,T215Y]; assay: Inhibition of HIV1 reverse transcriptase M41L/D67N/L210W/T215Y mutant assessed as dCTP level required to form 50% of binary enzyme complex formation with drug-terminated primer in posttranslocation state by site-specific foot printing assay; method in brief: as §2
[20] = test system: C[C@H](Cn1cnc2c(N)ncnc21)OCP(=O)(O)O; assay: (§4) Activity of HIV1 reverse transcriptase M41L/D67N/L210W/T215Y mutant assessed as nucleotide excision activity in presence of 0.5 uM dCTP; details: Human immunodeficiency virus 1; method in brief: as §3
[21] = test system: Cc1cn([C@H]2C[C@H](N=[N+]=[N-])[C@@H](COP(=O)(O)O)O2)c(=O)[nH]c1=O; assay: as §4; details: Human immunodeficiency virus 1; method in brief: as §3
[22] = test system: [N-]=[N+]=N[C@H]1C[C@H](n2cnc3c(N)ncnc32)O[C@@H]1COP(=O)(O)O; assay: as §4; details: Human immunodeficiency virus 1; method in brief: as §3
[23] = test system: C[C@H](Cn1cnc2c(N)ncnc21)OCP(=O)(O)O; assay: (§5) Activity of HIV1 reverse transcriptase M41L/D67N/L210W/T215Y mutant assessed as nucleotide excision activity in presence of 10 uM dCTP; details: Human immunodeficiency virus 1; method in brief: as §3
[24] = test system: Cc1cn([C@H]2C[C@H](N=[N+]=[N-])[C@@H](COP(=O)(O)O)O2)c(=O)[nH]c1=O; assay: as §5; details: Human immunodeficiency virus 1; method in brief: as §3
[25] = test system: [N-]=[N+]=N[C@H]1C[C@H](n2cnc3c(N)ncnc32)O[C@@H]1COP(=O)(O)O; assay: as §5; details: Human immunodeficiency virus 1; method in brief: as §3

| Compound | Ki [1] | Ratio [2] | Ki [3] | Ratio Ki [4] | Ratio [5] | Ratio [6] | Activity [7] | Kd [8] | Activity [9] | Activity [10] | Ratio [11] | Ratio [12] | Ratio [13] | Ratio [14] | Ratio [15] | Ratio [16] | Ratio [17] | Ratio [18] | Activity [19] | also measured |
| --- | --- | --- | --- | --- | --- | --- | --- | --- | --- | --- | --- | --- | --- | --- | --- | --- | --- | --- | --- | --- |
| C[C@H](Cn1cnc2c(N)ncnc21)OCP(=O)(O)OP(=O)(O)O | 0.21 µM | 0.47 | 0.11 µM | 0.5 | 0.19 | 0.4 |  |  |  |  |  |  |  |  |  |  |  |  |  |  |
| [N-]=[N+]=N[C@H]1C[C@H](n2cnc3c(N)ncnc32)O[C@@H]1COP(=O)(O)OP(=O)(O)OP(=O)(O)OP(=O)(O)O | 0.23 µM | 0.51 | 0.15 µM | 0.65 | 0.26 | 0.5 |  |  |  |  |  |  |  |  |  |  |  |  |  |  |
| Nc1ncnc2c1ncn2[C@H]1CC[C@@H](COP(=O)(O)O)O1 |  |  |  |  |  |  | 0.2 µM | 0.1 µM | 0.3 µM |  |  |  |  |  |  |  |  |  |  |  |
| Cc1cn([C@H]2C[C@H](N=[N+]=[N-])[C@@H](COP(=O)(O)OP(=O)(O)OP(=O)(O)O)O2)c(=O)[nH]c1=O |  | 0.09 |  | 1.2 | 0.09 | 1 |  |  |  |  |  |  |  |  |  |  |  |  |  |  |
| [N-]=[N+]=N[C@H]1C[C@H](n2cnc3c(N)ncnc32)O[C@@H]1COP(=O)(O)O |  |  |  |  |  |  | 100 µM |  | > 100 µM | 10 µM | 0.49 | 0.37 | 1.6 | 1.2 | 3.3 | 3.2 | 1.3 | 1.3 | 27 µM |  |
| Cc1cn([C@H]2C[C@H](N=[N+]=[N-])[C@@H](COP(=O)(O)O)O2)c(=O)[nH]c1=O [AZIDOTHYMIDINE MONOPHOSPHATE] |  |  |  |  |  |  | 31 µM | 24.9 µM | 50 µM | 8 µM | 0.19 | 0.16 | 1.3 | 1.08 | 6.8 | 6.8 | 1.2 | 1.2 | 8 µM |  |
| Nc1ncnc2c1ncn2[C@H]1CC[C@@H](COP(=O)(O)OP(=O)(O)OP(=O)(O)O)O1 [DDA-TRIPHOSPHATE] | 0.09 µM | 0.2 | 0.05 µM | 0.6 | 0.09 | 0.5 |  |  |  |  |  |  |  |  |  |  |  |  |  |  |
| C[C@H](Cn1cnc2c(N)ncnc21)OCP(=O)(O)O [TENOFOVIR ANHYDROUS] |  |  |  |  |  | 0.4 | 3 µM | 3.2 µM | 2 µM | 0.1 µM | 1.1 | 0.15 | 16.4 | 2.9 | 14.9 | 19.3 | 7.3 | 5.7 | 0.3 µM |  |
| Cc1cn([C@H]2C[C@H](N=[N+]=[N-])[C@@H](CO[P@](=O)(O)O[P@](=O)(O)OP(=O)(O)O)O2)c(=O)[nH]c1=O [ZIDOVUDINE TRIPHOSPHATE] | 0.041 µM |  | 0.047 µM |  |  |  |  |  |  |  |  |  |  |  |  |  |  |  |  |  |
| Human immunodeficiency virus type 1 reverse transcriptase (Human immunodeficiency virus 1) (from UniProt Q72547) M41L,D67N,L210W,T215Y |  |  |  |  |  |  |  |  |  |  |  |  |  |  |  |  |  |  |  | Km [20]: 590 µM; kcat [20]: 9.7 ×10⁻³ /min; Km [21]: 1400 µM; kcat [21]: 1.8 ×10⁻³ /min; Km [22]: 2000 µM; kcat [22]: 3.2 ×10⁻³ /min; Km [23]: 960 µM; kcat [23]: 2.8 ×10⁻³ /min; Km [24]: 1200 µM; kcat [24]: 1.3 ×10⁻³ /min; Km [25]: 2000 µM; kcat [25]: 2.4 ×10⁻³ /min |
